We go through three compounds from paper PMC5161678 (Clinical cancer research : an official journal of the …, 2016).

The structures appear in SMILES notation. Bounds are passed on as bounds.

One series has as its system nurse-like cells (NLC). The series is described as follows: NLC generation and survival in CLL patient PBMC cultures. Type of series: cell-based, human. The following applies: pacritinib 1 μM; for NLC survival: CLL PBMC cultured 7–10 days, ruxolitinib 5 μM; for NLC survival / intact NLC by morphology: fedratinib 5 μM; for intact NLC by morphology: established NLC cultures treated for 24 hours. The method in brief: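 PBMC from CLL patients not on therapy were plated at 3–5 × 10^6 cells/mL in RPMI with 10% FBS at 37°C, 5% CO2 for 7–10 days, then given test compound or DMSO vehicle. NLC were counted by morphology in five high-power fields or as high forward/side-scatter events by flow cytometry. Viability was read by annexin V/PI. For some cultures, CLL cells were gently removed before treatment.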

The test system of series [1] is CSF-1R. The conditions noted are these: CSF-1R in vitro; cited from earlier work.
The conditions of series [2]: in vivo; cited from earlier work.
The target of series [3] is T1, CSF-1R (Homo sapiens, UniProt P07333). The series is described as follows: CSF-1R phosphorylation sandwich ELISA in CSF-1 treated monocytes. In kind it is cell-based. The conditions noted are these: recombinant CSF-1 10 ng/mL, 5 minutes, fedratinib 5 μM, pacritinib 1 μM.
The next series concerns CD5+CD19+ CLL B-cells. Kind of series: CLL B-cell viability by Annexin V/PI staining in NLC cocultures. Type of series: cell-based, human. The conditions noted are these: for CLL viability: long-term NLC/CLL cocultures, ruxolitinib 5 μM, fedratinib 5 μM, pacritinib 1 μM.
The next series relates to ERK and AKT. Kind of series: ERK and AKT phosphorylation in CSF-1 treated monocytes. The conditions noted are these: pacritinib. In kind it is cell-based, human. A digest of the protocol: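 Healthy-donor monocytes were CD14 bead-selected from PBMC, cultured overnight, then stimulated 5 min with recombinant human CSF-1 (10 ng/mL) plus test compound or DMSO vehicle. Lysis buffer: Tris pH 7.5, EDTA, NaCl, NP-40, deoxycholate, SDS and protease/phosphatase inhibitors. SDS-PAGE on 5–12% gradient gels, PVDF transfer, 1 h milk block. Probed for total and pT308/pS473 AKT, and total and pT202/Y204 ERK1/2.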

The test system of series [4] is monocyte-derived macrophages. The series is described as follows: monocyte and monocyte-derived macrophage viability. Type of series: cell-based, human.
Series [5] deals with T1, CSF-1R. The series is described as follows: in vitro radiometric kinase assay. In kind it is biochemical.
Another series concerns lymphoma. The following applies: cited from earlier work.

T1 sequence (P07333 20-972): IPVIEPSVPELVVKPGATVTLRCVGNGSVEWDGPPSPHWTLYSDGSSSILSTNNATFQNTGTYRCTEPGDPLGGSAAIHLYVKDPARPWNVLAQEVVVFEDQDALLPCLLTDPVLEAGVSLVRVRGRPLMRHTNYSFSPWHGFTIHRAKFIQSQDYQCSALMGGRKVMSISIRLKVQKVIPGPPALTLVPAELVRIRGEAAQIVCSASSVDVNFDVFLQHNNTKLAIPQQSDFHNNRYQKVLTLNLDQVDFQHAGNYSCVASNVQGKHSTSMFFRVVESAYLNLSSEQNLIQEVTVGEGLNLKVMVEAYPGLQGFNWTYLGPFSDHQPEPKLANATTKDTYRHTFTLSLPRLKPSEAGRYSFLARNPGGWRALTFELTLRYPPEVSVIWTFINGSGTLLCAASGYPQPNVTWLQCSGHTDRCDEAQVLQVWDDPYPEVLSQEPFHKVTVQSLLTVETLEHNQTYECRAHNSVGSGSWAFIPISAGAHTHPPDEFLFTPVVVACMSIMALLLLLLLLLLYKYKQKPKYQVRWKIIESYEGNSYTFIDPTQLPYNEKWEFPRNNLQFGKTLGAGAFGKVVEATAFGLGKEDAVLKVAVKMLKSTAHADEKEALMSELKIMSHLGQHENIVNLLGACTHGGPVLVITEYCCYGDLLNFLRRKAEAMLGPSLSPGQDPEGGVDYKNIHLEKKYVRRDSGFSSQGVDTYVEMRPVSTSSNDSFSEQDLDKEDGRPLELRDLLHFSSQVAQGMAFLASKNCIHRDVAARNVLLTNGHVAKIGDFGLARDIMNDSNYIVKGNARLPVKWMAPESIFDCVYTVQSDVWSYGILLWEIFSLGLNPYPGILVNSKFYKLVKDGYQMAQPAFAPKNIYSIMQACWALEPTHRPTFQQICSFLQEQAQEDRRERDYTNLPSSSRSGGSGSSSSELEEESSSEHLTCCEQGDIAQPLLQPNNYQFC

Take `N#CC[C@H](C1CCCC1)n1cc(-c2ncnc3[nH]ccc23)cn1` [ruxolitinib]: in the series on nurse-like cells (NLC), the NLC survival entry is “modest”. Further, in the series with CSF-1R [1], the IC50 is roughly 1000 nM.
Turning to `Cc1cnc(Nc2ccc(OCCN3CCCC3)cc2)nc1Nc1cccc(S(=O)(=O)NC(C)(C)C)c1` [fedratinib], the clinically achievable concentrations in series [2] was 1 to 5 µM. In the series on nurse-like cells (NLC), the NLC survival entry was “significant, and near total, loss”; the “intact NLC by morphology” value was “rarely observed”. The “total CSF-1R phosphorylation” value at CSF-1R [3] is reported as “significantly reduced”. Also, the CLL viability result in the series with CD5+CD19+ CLL B-cells is listed as “significantly reduced”. In the series on CSF-1R [1], the IC50 is greater than 1000 nM.
As to `C1=C/COCc2cc(ccc2OCCN2CCCC2)Nc2nccc(n2)-c2cccc(c2)COC/1` [pacritinib], in the series on nurse-like cells (NLC), the NLC survival result was “significant, and near total, loss”; the “intact NLC by morphology” value is given as “rarely observed”. Further, in the series on nurse-like cells (NLC) (CLL cells removed from established NLC cultures, 24 hours), the “viable NLC by annexin V/PI staining” value was “viable NLC were no longer identified”. In addition, in the series with ERK and AKT, the “downstream phosphorylation of ERK and AKT” value is recorded as “significantly impaired”. Further, the “monocyte and monocyte-derived macrophage viability” value in series [4] (CSF-1-treated monocytes, clinically achievable concentrations) is “significantly impaired”. In addition, in series [4] (pacritinib-treated macrophages), the “signs of apoptotic cell death” value is “caspase 3 activation, loss of mitochondrial membrane potential, and changes in cell morphology”. In addition, the “total CSF-1R phosphorylation” value on CSF-1R [3] is given as “significantly reduced”. In addition, the IC50 at CSF-1R [5] is less than 50 nM. In addition, the “IC50 (in words)” value against CSF-1R [5] (CSF-1R) was “low nanomolar range”. Besides, the CLL viability result in the series on CD5+CD19+ CLL B-cells is listed as “significantly reduced”. Moreover, the “induction of apoptosis in CLL samples” value in the series on CD5+CD19+ CLL B-cells (paired CLL samples, ibrutinib 1 uM or pacritinib 1 uM) is reported as “significant increase”. Also, the tolerability result in the series on lymphoma (patients with lymphoma) is “well tolerated”. For the same compound, in the series with lymphoma (various NHL, including CLL), the clinical activity result is recorded as “clinical activity”.
